The results in this text go back to ChEMBL document CHEMBL4373735, “N-alkyl-hydroxybenzoyl anilide hydroxamates as dual inhibitors of HDAC and HSP90, downregulating IFN-γ induced PD-L1 expression” (Eur J Med Chem, 2020).

One assay deals with Histone deacetylase 5 (Homo sapiens, UniProt Q9UQL6). The experiment in a line: Inhibition of recombinant human C-terminal His-fusion tagged HDAC5 (657 to 1123 residues) expressed in baculovirus infected insect cells using Boc-K(Ac)-AMC as substrate after 60 mins by fluorimetry analysis. The method, boiled down:
(§1)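 Isoform assays run by an outside contractor. […] Trichostatin A tested in parallel the same way as control.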

For assay [1], the target named is T1, Heat shock protein HSP90 (Homo sapiens) (UniProt P07900+P08238). The experiment in a line: Inhibition of HSP90 in human H1975 cells assessed as downregulation of SRC protein level by Western blot analysis. It is filed as cell-based. The gist of the method: (§2)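 H1975 cells given DMSO or 0.1-3 μM compound for 24 h, or 1 μM for varying times. HSP70 and HSP90 client proteins detected by Western blot of whole-cell lysates, with GAPDH as internal control. Repeated in at least three independent experiments.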
(Immunoblotting shows a protein as a band on a membrane.)

Assay [2] addresses Protein deacetylase HDAC6 (Homo sapiens, UniProt Q9UBN7). The experiment in a line: Inhibition of recombinant human N-terminal GST-tagged HDAC6 (1 to 1125 residues) expressed in baculovirus infected insect cells using RHK-K(Ac)-AMC as substrate after 90 mins by fluorimetry analysis. The gist of the method:
as §1

In a further assay the target is Histone deacetylase. It is filed as cell-based, Homo sapiens. Particulars: hela.
Another assay deals with Histone deacetylase 11 (Homo sapiens, UniProt Q96DB2). The experiment in a line: Inhibition of human recombinant N-terminal Streptavidin2-tagged HDAC11 (1 to 347 residues) expressed in baculovirus infected insect cells using Boc-Lys(TFA)-AMC as substrate after 60 mins by fluorescence assay. The gist of the method: as §1
Histone deacetylase 11, sequence (Q96DB2 whole entry, the tested form may be a part): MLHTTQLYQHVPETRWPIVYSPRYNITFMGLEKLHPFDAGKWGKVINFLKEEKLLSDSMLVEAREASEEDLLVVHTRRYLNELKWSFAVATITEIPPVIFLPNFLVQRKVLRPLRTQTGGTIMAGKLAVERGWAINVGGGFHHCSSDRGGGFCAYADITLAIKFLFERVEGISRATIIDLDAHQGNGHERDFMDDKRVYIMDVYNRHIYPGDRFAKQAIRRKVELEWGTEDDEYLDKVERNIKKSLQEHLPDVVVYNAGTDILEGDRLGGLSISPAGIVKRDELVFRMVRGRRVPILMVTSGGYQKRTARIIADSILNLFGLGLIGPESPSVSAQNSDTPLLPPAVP
Assay [3] concerns NCI-H1975. The experiment in a line: Cell cycle arrest in human NCI-H1975 cells assessed as increase in accumulation at sub-G1 phase at 0.1 to 3 uM after 48 hrs by propidium iodide/RNase staining based FACScan flow cytometry analysis. It is filed as functional. The method, boiled down: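 H1975 cells seeded at 2.5×10^5/well, left overnight, then exposed to DMSO or compound at several concentrations for 48 h. Washed in PBS, fixed in ice-cold 70% ethanol at -20 °C overnight, stained with propidium iodide 80 ug/ml plus 0.1% Triton X-100 and RNase A 100 ug/ml in PBS. DNA content read by FACScan.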
(Flow cytometry measures light scatter and fluorescence of single cells or particles in a stream.)

The next assay concerns A549. As to the kind of experiment: Antiproliferative activity against human A549 cells assessed as cell growth inhibition after 48 hrs by sulforhodamine B assay. It is filed as functional. As to conditions: Homo sapiens, A549, 48 h. The gist of the method: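 Cells seeded at 5000/well overnight; baseline plate fixed with 10% TCA at time of compound addition (T0). Treated with DMSO or graded doses for 48 h, fixed with 10% TCA, stained with 0.4% (w/v) SRB in 1% acetic acid, washed with 1% acetic acid, dye solubilised in 10 mM Trizma base, absorbance at 515 nm. GI50 from T0-corrected growth; at least three independent experiments, SD reported.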
(In SRB staining, fixed cells bind dye roughly in proportion to their protein.)

Assay [4] deals with NCI-H1975. As to the kind of experiment: cells. Particulars: Homo sapiens, NCI-H1975, 48 h. It is filed as functional.
A further assay deals with Histone deacetylase 4 (Homo sapiens, UniProt P56524). The experiment in a line: Inhibition of recombinant N-terminal GST-tagged and C-terminal His-tagged human HDAC4 expressed in baculovirus infected insect cells using RHK-K(Ac)-AMC as substrate after 60 mins by fluorimetry analysis. The method, boiled down: as §1
Another assay concerns the target Histone deacetylase 1 (Homo sapiens, UniProt Q13547). As to the kind of experiment: Inhibition of recombinant full length human FLAG/His-tagged HDAC1 (1 to 482 residues) expressed in baculovirus infected insect cells using RHK-K(Ac)-AMC as substrate measured after 60 mins by fluorimetric assay. The gist of the method:
as §1

The target in another assay is Histone deacetylase 8 (Homo sapiens, UniProt Q9BY41). The experiment in a line: Inhibition of recombinant C-terminal His-fusion tagged and N-terminal Streptavidin2-tagged human HDAC8 (1 to 377 residues) expressed in insect cells using RHK-K(Ac)-AMC as substrate after 60 mins by fluorescence assay. The method, boiled down: as §1
Histone deacetylase 8, sequence (Q9BY41 whole entry, the tested form may be a part): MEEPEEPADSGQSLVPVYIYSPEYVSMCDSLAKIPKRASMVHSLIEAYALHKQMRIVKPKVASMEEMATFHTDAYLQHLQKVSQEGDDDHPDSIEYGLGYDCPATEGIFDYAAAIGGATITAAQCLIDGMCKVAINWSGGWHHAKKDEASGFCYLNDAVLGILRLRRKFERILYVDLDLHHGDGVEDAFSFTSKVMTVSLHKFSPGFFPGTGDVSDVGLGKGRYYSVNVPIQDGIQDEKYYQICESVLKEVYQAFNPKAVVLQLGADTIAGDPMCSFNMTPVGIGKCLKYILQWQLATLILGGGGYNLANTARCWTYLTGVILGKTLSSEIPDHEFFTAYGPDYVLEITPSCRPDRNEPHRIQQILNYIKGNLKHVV
Assay [5] deals with NCI-H1975. The experiment in a line: Inhibition of IFNgamma-induced PD-L1 expression in human NCI-H1975 cells assessed as reduction in PD-L1 expression incubated for 48 hrs by Western blot analysis. The class given is functional, cell-based. The method, boiled down: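 H1975 cells exposed to IFN-γ 20 ng/ml alone or together with compound at the indicated concentrations for 48 h. Lysates run on 10% reducing SDS-PAGE and transferred to nitrocellulose. Blocked in 5% milk/PBST, probed with mouse anti-PD-L1 for 1 h, HRP goat anti-mouse detected by ECL. β-actin used as loading control.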

A further assay has as its target Histone deacetylase 7 (Homo sapiens, UniProt Q8WUI4). As to the kind of experiment: Inhibition of recombinant human N-terminal GST-tagged HDAC7 (518 to 991 residues) expressed in baculovirus infected insect cells using Boc-K(Ac)-AMC as substrate after 90 mins by fluorimetry analysis. The gist of the method:
as §1

The subject of assay [6] is NCI-H1975. The experiment in a line: Induction of apoptosis in human NCI-H1975 cells assessed as activation of caspase 9 at 0.1 to 3 uM measured after 48 hrs immunoblot analysis. The class given is functional, cell-based. The gist of the method:
(§3)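 H1975 cells cultured with compound at the indicated concentrations for 48 h, then immunoblotted with the indicated antibodies. Lysis buffer was ice-cold RIPA-type with phosphatase and protease inhibitors, 30 min on ice. Proteins separated on 8-15% SDS-PAGE, transferred to PVDF, primary antibody overnight at 4°C, HRP secondary 1 h at room temperature, ECL detection.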

The test system of assay [7] is NCI-H1975. As to the kind of experiment: Inhibition of PD-L1 cell surface expression in IFNgamma-stimulated human NCI-H1975 cells at 0.74 uM after 48 hrs by FITC staining based FACScan flow cytometry analysis. The class given is functional. The method, boiled down:
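Cells seeded at 3.2×10^5/well and treated with IFN-γ 20 ng/ml with or without compound for 48 h. Then 3×10^5 cells stained with mouse anti-PD-L1 5 µg/ml for 1 h, followed by FITC goat anti-mouse IgG for 1 h, in PBS/0.05% BSA. FITC mean fluorescence intensity measured by FACScan and expressed relative to untreated cells. Mean ± S.D. of three independent experiments.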

For assay [8], the system named is NCI-H1975. As to the kind of experiment: Induction of apoptosis in human NCI-H1975 cells assessed as activation of caspase 8 at 0.1 to 3 uM measured after 48 hrs immunoblot analysis. The class given is functional, cell-based. The method, boiled down: as §3
Assay [9] addresses T1, Heat shock protein HSP90 (Homo sapiens). The experiment in a line: Inhibition of HSP90 in human H1975 cells assessed as induction of HSP70 expression by Western blot analysis. It is filed as cell-based. The gist of the method:
as §2

A further assay deals with Histone deacetylase 3 (Homo sapiens, UniProt O15379). The experiment in a line: Inhibition of human recombinant full length C-terminal His-tagged HDAC3 (1 to 428 residues) expressed in baculovirus infected insect cells using RHK-K(Ac)-AMC as substrate after 60 mins by fluorimetry analysis. The gist of the method:
as §1

For a further assay, the system named is HCT-116. The experiment in a line: cells. The class given is functional. As to conditions: Homo sapiens, HCT-116, 48 h.
Another assay concerns the target Histone deacetylase 9 (Homo sapiens, UniProt Q9UKV0). As to the kind of experiment: Inhibition of human HDAC9 using (Boc-Lys(trifluoroacetyl)-AMC) as substrate by fluorescence assay. The gist of the method:
as §1

In another assay the target is Histone deacetylase 2 (Homo sapiens, UniProt Q92769). The experiment in a line: Inhibition of recombinant human GST-tagged HDAC2 (1 to 488 residues) expressed in baculovirus infected sf21 cells using RHK-K(Ac)-AMC as substrate after 60 mins by fluorimetry assay. The method, boiled down: as §1
Histone deacetylase 2, sequence (Q92769 whole entry, the tested form may be a part): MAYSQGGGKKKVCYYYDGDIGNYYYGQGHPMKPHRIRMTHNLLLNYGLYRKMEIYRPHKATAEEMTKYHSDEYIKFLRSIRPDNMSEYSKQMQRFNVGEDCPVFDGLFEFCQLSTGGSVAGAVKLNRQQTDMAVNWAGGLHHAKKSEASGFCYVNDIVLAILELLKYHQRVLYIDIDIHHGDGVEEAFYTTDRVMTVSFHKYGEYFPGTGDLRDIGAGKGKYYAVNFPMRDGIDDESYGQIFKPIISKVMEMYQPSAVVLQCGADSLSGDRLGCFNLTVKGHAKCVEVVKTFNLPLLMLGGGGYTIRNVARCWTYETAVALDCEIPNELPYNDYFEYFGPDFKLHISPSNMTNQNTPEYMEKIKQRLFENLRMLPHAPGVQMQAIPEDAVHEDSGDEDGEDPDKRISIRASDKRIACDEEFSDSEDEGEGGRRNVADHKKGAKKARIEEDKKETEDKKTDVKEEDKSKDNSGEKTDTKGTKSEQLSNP
Assay [10] deals with T1, Heat shock protein HSP90 (Homo sapiens). The experiment in a line: Inhibition of HSP90 in human H1975 cells assessed as downregulation of Rb protein level by Western blot analysis. It is filed as cell-based. The gist of the method:
as §2

Calls of active or inactive are those of the source. No cut-off for these calls is given here.

Histone deacetylase 1, sequence (Q13547 whole entry, the tested form may be a part): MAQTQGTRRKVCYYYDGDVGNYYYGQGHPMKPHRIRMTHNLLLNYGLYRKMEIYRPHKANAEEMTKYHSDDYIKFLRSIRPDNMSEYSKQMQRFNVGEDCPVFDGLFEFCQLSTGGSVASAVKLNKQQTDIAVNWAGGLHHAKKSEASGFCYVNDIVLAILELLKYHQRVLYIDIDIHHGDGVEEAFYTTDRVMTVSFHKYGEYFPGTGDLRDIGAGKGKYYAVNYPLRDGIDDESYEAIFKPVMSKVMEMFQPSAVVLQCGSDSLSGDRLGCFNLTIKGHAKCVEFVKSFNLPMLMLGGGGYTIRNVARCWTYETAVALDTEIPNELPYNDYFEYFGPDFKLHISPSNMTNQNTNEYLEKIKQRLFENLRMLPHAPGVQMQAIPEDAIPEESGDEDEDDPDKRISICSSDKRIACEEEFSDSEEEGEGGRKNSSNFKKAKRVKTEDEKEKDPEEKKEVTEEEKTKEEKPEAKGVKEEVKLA
Histone deacetylase 7, sequence (Q8WUI4 whole entry, the tested form may be a part): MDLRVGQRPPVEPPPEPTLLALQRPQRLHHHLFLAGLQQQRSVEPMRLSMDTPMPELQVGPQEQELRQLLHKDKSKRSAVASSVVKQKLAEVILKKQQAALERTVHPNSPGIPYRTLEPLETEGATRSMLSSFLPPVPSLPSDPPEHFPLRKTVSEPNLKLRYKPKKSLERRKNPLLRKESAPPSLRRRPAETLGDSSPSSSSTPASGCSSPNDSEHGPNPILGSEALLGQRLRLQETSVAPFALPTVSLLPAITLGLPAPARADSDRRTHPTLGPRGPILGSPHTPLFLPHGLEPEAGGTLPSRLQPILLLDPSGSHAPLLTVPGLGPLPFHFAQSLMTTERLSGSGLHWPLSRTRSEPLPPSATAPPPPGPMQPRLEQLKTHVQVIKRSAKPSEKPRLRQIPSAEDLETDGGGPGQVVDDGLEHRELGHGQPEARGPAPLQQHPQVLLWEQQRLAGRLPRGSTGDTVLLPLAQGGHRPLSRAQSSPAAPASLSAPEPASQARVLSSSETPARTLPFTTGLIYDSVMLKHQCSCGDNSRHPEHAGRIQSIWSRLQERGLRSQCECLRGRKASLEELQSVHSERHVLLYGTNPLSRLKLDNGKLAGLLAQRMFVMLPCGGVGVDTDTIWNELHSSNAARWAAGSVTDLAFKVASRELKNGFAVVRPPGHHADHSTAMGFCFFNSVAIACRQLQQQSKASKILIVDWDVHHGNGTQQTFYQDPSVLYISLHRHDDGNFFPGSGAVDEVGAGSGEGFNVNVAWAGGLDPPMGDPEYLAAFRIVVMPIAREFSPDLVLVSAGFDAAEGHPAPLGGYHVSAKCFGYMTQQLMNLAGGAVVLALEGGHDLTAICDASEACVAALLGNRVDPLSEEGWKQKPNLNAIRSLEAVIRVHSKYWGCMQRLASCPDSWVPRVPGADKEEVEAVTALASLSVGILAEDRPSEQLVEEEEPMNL
Protein deacetylase HDAC6, sequence (Q9UBN7 whole entry, the tested form may be a part): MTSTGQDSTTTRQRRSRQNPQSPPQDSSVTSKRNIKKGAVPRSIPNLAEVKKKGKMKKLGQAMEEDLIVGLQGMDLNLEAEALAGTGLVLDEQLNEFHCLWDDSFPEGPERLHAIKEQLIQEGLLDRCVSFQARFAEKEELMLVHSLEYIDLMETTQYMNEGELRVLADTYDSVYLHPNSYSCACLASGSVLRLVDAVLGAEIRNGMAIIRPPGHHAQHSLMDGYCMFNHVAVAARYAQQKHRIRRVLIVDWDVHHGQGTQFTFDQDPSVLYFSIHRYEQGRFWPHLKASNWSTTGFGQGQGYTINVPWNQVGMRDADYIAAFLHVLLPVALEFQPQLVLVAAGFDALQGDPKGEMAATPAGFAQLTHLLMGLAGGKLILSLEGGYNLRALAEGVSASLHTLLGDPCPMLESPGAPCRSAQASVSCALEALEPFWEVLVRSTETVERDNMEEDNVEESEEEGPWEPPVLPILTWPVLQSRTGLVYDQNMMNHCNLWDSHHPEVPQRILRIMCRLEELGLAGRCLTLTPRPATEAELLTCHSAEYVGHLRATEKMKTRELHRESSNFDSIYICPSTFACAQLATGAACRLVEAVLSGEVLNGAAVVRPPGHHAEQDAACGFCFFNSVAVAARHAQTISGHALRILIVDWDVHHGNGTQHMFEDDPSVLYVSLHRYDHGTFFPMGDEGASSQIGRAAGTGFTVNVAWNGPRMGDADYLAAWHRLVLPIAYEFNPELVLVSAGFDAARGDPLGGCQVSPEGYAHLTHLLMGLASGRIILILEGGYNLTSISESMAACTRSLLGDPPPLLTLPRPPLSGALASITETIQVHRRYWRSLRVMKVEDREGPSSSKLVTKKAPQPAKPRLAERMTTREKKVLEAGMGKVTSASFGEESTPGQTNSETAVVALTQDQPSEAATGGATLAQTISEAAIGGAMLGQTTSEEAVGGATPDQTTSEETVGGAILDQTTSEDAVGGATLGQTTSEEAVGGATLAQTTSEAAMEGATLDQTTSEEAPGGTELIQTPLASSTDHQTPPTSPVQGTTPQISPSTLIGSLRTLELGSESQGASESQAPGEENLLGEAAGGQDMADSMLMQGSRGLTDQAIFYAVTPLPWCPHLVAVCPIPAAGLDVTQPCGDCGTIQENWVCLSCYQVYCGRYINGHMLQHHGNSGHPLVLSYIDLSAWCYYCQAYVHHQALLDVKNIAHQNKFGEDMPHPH
Histone deacetylase 5, sequence (Q9UQL6 whole entry, the tested form may be a part, canonical isoform): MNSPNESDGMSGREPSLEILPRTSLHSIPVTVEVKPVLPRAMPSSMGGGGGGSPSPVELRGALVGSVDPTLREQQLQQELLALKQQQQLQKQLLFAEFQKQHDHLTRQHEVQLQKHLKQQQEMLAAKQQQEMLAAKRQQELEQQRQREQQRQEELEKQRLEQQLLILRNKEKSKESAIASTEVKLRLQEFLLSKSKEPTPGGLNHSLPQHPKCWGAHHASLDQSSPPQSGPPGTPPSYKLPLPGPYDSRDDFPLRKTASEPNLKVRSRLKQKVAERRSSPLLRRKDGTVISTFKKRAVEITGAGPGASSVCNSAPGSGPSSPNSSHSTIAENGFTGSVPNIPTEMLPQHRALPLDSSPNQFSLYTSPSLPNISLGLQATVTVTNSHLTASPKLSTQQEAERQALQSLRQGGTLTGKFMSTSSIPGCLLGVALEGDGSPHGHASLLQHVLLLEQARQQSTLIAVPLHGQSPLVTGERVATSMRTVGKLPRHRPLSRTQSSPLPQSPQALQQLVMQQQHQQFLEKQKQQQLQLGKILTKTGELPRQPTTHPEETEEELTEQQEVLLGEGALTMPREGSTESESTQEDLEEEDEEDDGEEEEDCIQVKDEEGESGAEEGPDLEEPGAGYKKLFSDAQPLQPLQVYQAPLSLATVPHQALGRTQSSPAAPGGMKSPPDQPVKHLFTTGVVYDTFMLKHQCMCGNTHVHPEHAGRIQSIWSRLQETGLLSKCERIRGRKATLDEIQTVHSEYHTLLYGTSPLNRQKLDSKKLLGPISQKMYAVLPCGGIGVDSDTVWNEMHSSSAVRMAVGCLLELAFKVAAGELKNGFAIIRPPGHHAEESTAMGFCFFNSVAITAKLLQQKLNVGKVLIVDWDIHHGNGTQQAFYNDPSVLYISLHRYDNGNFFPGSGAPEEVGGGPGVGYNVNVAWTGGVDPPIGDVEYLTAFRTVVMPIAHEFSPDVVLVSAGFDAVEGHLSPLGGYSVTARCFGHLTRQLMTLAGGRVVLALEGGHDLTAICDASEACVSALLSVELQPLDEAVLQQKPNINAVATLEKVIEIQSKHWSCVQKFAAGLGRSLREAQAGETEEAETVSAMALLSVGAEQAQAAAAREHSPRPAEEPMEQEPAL

For the compound `CC(C)c1cc(C(=O)N(C)c2ccc(NC(=O)CCCCCCCC(=O)NO)cc2)c(O)cc1O`, the half-inhibitory concentration (IC50) at Histone deacetylase 5 was 5410 nM; in assay [2], 316 nM; on Histone deacetylase, 361 nM; at Histone deacetylase 11 it was 1890 nM; on Histone deacetylase 4, more than 10000 nM; on Histone deacetylase 1, 6060 nM. The half-inhibitory concentration (IC50) was 3410 nM at Histone deacetylase 8; 6400 nM at Histone deacetylase 7; 1440 nM at Histone deacetylase 3; more than 10000 nM against Histone deacetylase 9; 4910 nM at Histone deacetylase 2. Further, the inhibition entry (in assay [1]; in the assay on NCI-H1975 [7]; in assay [9]; in assay [10]) was “Active” in each case. Moreover, the outcome in the assay with NCI-H1975 [3], in the assay on NCI-H1975 [6] and in the assay on NCI-H1975 [8] was Active. Also, the values for the GI50 with A549, with NCI-H1975 [4] and in the assay on HCT-116 were 440 nM, 400 nM and 1060 nM, respectively. In addition, the inhibition entry in the assay on NCI-H1975 [5] was “Dose-dependent effect”.
Take `CC(C)c1cc(C(=O)N(C)c2ccc(NC(=O)CCCCCCC(=O)NO)cc2)c(O)cc1O`: the IC50 was 7860 nM at Histone deacetylase 5; 40 nM in [2]; 195 nM against Histone deacetylase; 3610 nM on Histone deacetylase 11; more than 10000 nM at Histone deacetylase 4; 1310 nM on Histone deacetylase 1. Besides, the IC50 at Histone deacetylase 8 was 422 nM; on Histone deacetylase 7, more than 10000 nM; at Histone deacetylase 3, 2060 nM; on Histone deacetylase 9, more than 10000 nM; on Histone deacetylase 2, 1190 nM. For the same compound, the inhibition entry (in [1]; in the assay with NCI-H1975 [7]; in assay [9]; in assay [10]) was “Active” each time. Besides, the result in the assay with NCI-H1975 [3], with NCI-H1975 [6] and in the assay on NCI-H1975 [8] was Active. The GI50 with A549 worked out at 770 nM; with NCI-H1975 [4], 690 nM; in the assay with HCT-116, 830 nM. Moreover, the inhibition entry in the assay with NCI-H1975 [5] was “Dose-dependent effect”.

The IC50 is the point on the concentration scale where inhibition reaches its midpoint. Usually GI50 stands for the concentration at which growth is held to half of that of the control.
